T cruzi inh: T. cruzi replication inhibition | 300,000 tested, 1.4% active | inhibition, % (concentration not given with the values) | T. cruzi beta-gal in NIH3T3, luminescence, 90 h;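 active = mean inhibition across valid replicates above about 55%, limit read from the data; inconclusive = mean below that limit but half or more replicates reach it; inactive = mean below it, under half of replicates reach it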;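 also: signal also drops with host cell toxicity which is not excluded here; 0% = plate median of DMSO wells and 100% = zero luminescence signal; higher percent means less beta-gal luminescence so fewer parasites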
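System: NIH/3T3 fibroblasts plus reporter T. cruzi. Medium: DMEM plus 2% FBS. Probe or stimulus: 5000 reporter trypomastigotes per well. Compound: single 50 nL compound addition per well in DMSO. Incubation: co-culture of at least 90 h after 3 h attachment. Detection: GalScreen β-gal luminescence, detergent lysis, 60 min. Evaluation: parasite load inhibition, %.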
Mdm2-MdmX inh: inhibitors of human Mdm2/MdmX interaction | inhibition, % at 8 µM | SaOS-2 split-luciferase Mdm2/MdmX complementation, luminescence | 330,000 tested, 3% active | O15151+Q00987 | AID 485346;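 active = inhibition of at least 50% at 8 µM in the primary screen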
SKKanGAS inh: SKKanGAS growth inhibition; S. pyogenes SKKanGAS, kanamycin growth, BacTiter-Glo, 6 h; inhibition, % at 7.5 µM; 300,000 tested, 1.3% active;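 active = mean replicate score, as percent of positive control median, at least 50; inconclusive = mean below 50 but one replicate at or above 50; inactive = mean and every replicate below 50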;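 also: strain carries kanamycin resistance gene driven by streptokinase promoter and grows in 40 µg/ml kanamycin; loss of luminescence reflects streptokinase promoter inhibition or plain growth inhibition; 0% = median of DMSO wells and 100% = positive control at its reference dose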
L major viab: Leishmania major promastigote growth inhibition. 200,000 tested, 9% active. inhibition, % at 10 µM. AID 1063. Leishmania major promastigotes, resazurin fluorescence viability; in the data active = inhibition above about 50%;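 also: promastigotes grown with compound for 44 hours at 28 °C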
CSC inhib: blocks cancer stem cells. cancer stem cell-like cells viability, luminescence. inhibition, % at 7.5 µM. 300,000 tested, 1.1% active. AID 2717; in the data active = inhibition above about 75%; inconclusive = no clear call, values can overlap the other calls; tested in HMLE shEcad cells
Beta cell apopt: blocks beta cell apoptosis; INS-1E cytokine-induced death, ATP luminescence, 48 h; percent of positive-control rescue, neutral wells zero; protection from apoptosis, % (test concentration not listed); 300,000 tested, 0.8% active;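 active = Every replicate reaches about 75%, or at least half do and their mean reaches it too, limit read from the data; inconclusive = At least half of replicates reach the limit but their mean does not; inactive = Under half of replicates reach the limit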;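 also: 0% = cytokine-treated negative control wells and 100% = positive control rescue; higher means more ATP so stronger rescue from cytokine killing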
An asterisk follows results filed as active; ? = inconclusive; / = no result shown. In the library only some 9.4% were active in any assay of this set; here they are far more common.

SMILES | T cruzi inh | Mdm2-MdmX inh | SKKanGAS inh | L major viab | CSC inhib | Beta cell apopt
CCOP(=O)(OCC)Oc1cc(C)c(N(C)C)c(C)c1 | -3.0 | / | 0.5 | / | -7.0 | -1.7
O=C(c1cc(C(=O)NCc2ccccc2)c(=O)n(Cc2ccccc2)c1)c1cc(Br)ccc1O | 27.2 | 28.8 | 22.2 | 99.4* | 28.2 | 32.5
O=C(c1ccc(F)cc1)C(Cc1ccccc1)N1CCCCC1 (stereo unspecified) | -2.9 | -5.6 | 10.3 | 8.5 | 8.8 | -1.4
COc1ccccc1Cn1c(SCC(=O)C(C)(C)C)nc2cc(C(=O)N3CCC4(CC3)OCCO4)ccc2c1=O | 40.1 | 11.2 | 14.1 | 56.5* | -13.2 | 8.1
FC(F)(F)c1cccc(-n2nnnc2C2(N3CCOCC3)CCCCC2)c1 | 3.5 | 19.9 | 0.9 | 83.7* | 13.1 | 6.7
Cc1cc(C)c(Cn2c(C(=O)O)c(C=O)c3ccccc32)c(C)c1 | -0.3 | 11.2 | -7.8 | 15.0 | -5.1 | 6.6
Cc1ccc(O)c(C(=O)c2cc(C(=O)NCc3ccccc3)c(=O)n(Cc3ccccc3)c2)c1 | 1.4 | 18.7 | -11.6 | 78.0* | 3.3 | 19.0
O=C1OC(c2ccc(Cl)cc2)=N/C1=C\N1CC2CC(C1)c1cccc(=O)n1C2 (stereo unspecified) | 2.9 | 4.4 | -5.7 | / | -19.2 | 4.2
O=C(COc1ccccc1)N1CCN(CC2CC=CCC2)CC1 (stereo unspecified) | -0.7 | 16.6 | 1.0 | / | / | -7.2
CC(NCc1ccc(Cl)c(Cl)c1)C(O)c1ccccc1 (stereo unspecified) | -3.1 | -21.1 | 17.6 | 91.1* | 7.6 | 3.7
COC(=O)C1=C(c2ccc(F)cc2OCc2ccccc2)C[C@@H]2CC[C@H]1N2C(=O)NCCOc1ccccc1 | / | 36.6 | / | / | 19.0 | 1.9
COc1cc(OC)c([C@H]2C=C(C)[C@H]3C[C@@H]2C3(C)C)c(OC)c1 | 14.5 | -10.1 | 97.4* | / | 38.2 | 5.3
Nc1nonc1C(=O)N/N=C/c1ccc([N+](=O)[O-])o1 | -3.5 | 10.4 | 12.5 | 83.5* | / | -4.3
Cc1cccc(CN2CCCC(C(=O)c3cccc(OC(C)C)c3)C2)n1 (stereo unspecified) | 31.4 | 10.6 | 1.5 | 59.8* | -0.6 | -7.7
COC(=O)[C@@]1(C#N)[C@@H]2C=CC(C(C)=O)=CN2[C@@H](C(N)=O)[C@@H]1c1ccc(F)cc1 | -9.3 | 16.4 | 4.5 | / | -8.5 | -7.8
Oc1c(Br)cc(Br)cc1Oc1ccc(Br)cc1Br | -9.5 | / | 106.9* | -5.6 | 107.8* | 9.4
c1ccc(CN2CCNCC2)nc1 | -8.8 | -21.5 | 5.8 | / | 8.5 | -1.0
COC(=O)C1=C(c2cccc(C#N)c2)C[C@@H]2CC[C@H]1N2C(=O)N1CCC(O)CC1 | / | 9.4 | / | / | 7.6 | 1.9
c1ccc(C(OCCN2CCNCC2)c2ccccc2)cc1 | -5.6 | 34.7 | -19.9 | 100.2* | -10.3 | 0.5
Cc1ccc(OCC(=O)N2CCN(Cc3ccc([N+](=O)[O-])cc3)CC2)cc1 | 22.7 | 20.9 | -0.7 | / | 8.4 | 0.7
O[C@@H]1CCCC[C@H]1N1CCC(c2ccccc2)CC1 | 3.4 | 10.3 | -4.3 | 64.7* | 13.6 | -0.1
Cc1ccc(OCC(=O)N2CCN(CC3CC4C=CC3C4)CC2)cc1 (stereo unspecified) | 15.8 | 9.9 | -4.3 | 77.7* | 9.2 | -4.5
CN(C)CCNC(=O)c1cccn(Cc2cc(C(F)(F)F)cc(C(F)(F)F)c2)c1=O | 17.9 | -7.5 | -5.7 | -1.1 | 1.0 | -4.6
O=C(c1ccc(Cl)cc1)C1CCCN(Cc2cccc3cccnc23)C1 (stereo unspecified) | 11.7 | 14.8 | -12.6 | 82.8* | 19.4 | 0.3
O=C([O-])c1ccc(-[n+]2c(-c3ccccc3)cc(-c3ccccc3)cc2-c2ccccc2)cc1 | 30.9 | 2.5 | -1.0 | / | -9.4 | 11.7
SMILES | T cruzi inh | Mdm2-MdmX inh | SKKanGAS inh | L major viab | CSC inhib | Beta cell apopt
O=C(c1ccccc1F)c1cn(Cc2ccccc2)c2ccccc12 | 3.1 | 37.0 | 13.9 | 54.0* | 33.0 | -0.8
CN(C)c1ccc(CN2CC=C(c3ccc(F)cc3)CC2)cc1 | 51.2 | 0.6 | -0.6 | 96.2* | 12.0 | -4.8
COC(=O)C1=C(c2ccc(Cl)c(C(F)(F)F)c2)C[C@@H]2CC[C@H]1N2C(=O)NCCOc1ccccc1Cl | / | 26.8 | / | / | 46.4 | 2.0
COc1cc2c(c(OC)c1OC)-c1ccc(O)c(=O)cc1[C@@H](N)CC2 | / | 5.3 | / | / | 0.2 | 4.0
CCN(CC)S(=O)(=O)c1ccc(NN=C(C#N)C#N)cc1 | 44.8 | -2.2 | 14.6 | -0.6 | 12.2 | 3.8
O=C(c1ccc(Cl)cc1)C1CCCN(Cc2ccc3nonc3c2)C1 (stereo unspecified) | 7.2 | -1.4 | 0.3 | 84.7* | 20.4 | 2.4
CCCCCc1cc(O)c2c3c(c(=O)oc2c1)CN(C)CC3 | 2.9 | 27.4 | 7.6 | 99.2* | 84.0* | 10.4
COc1cc(C=C2C(=O)NC(=O)NC2=O)ccc1OCc1ccc([N+](=O)[O-])cc1 | / | / | / | 2.6 | / | /
C=C1C(O)(c2ccccc2)C2CC[N+]1(C)CC2 (stereo unspecified) | -4.9 | 5.3 | -6.6 | -5.2 | -12.8 | -10.3
COc1cc(CN=Cc2c(O)n(C(C)(C)C)c(=O)[nH]c2=O)cc(OC)c1 | 18.4 | 11.0 | -2.4 | / | -4.7 | -8.3
COC1=C(OC)[C@]23CCc4ccc(OC)c(OC)c4[C@]2(CCN3C)CC1=O | / | -10.7 | / | / | -3.7 | -11.7
O=c1c2ccccc2nc(-c2ccc(-c3ccccc3)cc2)n1-c1ccncc1 | 83.9* | 18.4 | 2.7 | 72.8* | -3.1 | 3.4
CCCCCCC[n+]1ccc(-c2cc[n+](CCCCCCC)cc2)cc1 | -36.9 | 0.6 | 5.4 | -2.1 | 0.4 | 102.5*
CN1CCN(c2ccc([N+](=O)[O-])c(NCc3ccco3)c2)CC1 | 46.0 | 6.3 | -1.8 | 99.9* | 93.0* | 3.0
COC1CC(OC2CCC3(C)C(CCC4C3CCC3(C)C(C5=CC(=O)OC5)C(OC(C)=O)CC43O)C2)OC(C)C1OC1OC(COC2OC(CO)C(O)C(O)C2O)C(O)C(O)C1O (stereo unspecified) | -9.5 | / | -0.6 | / | 78.8* | /
Cc1cccc(-n2c(C)nc3ccc(Cl)cc3c2=O)c1 | 5.3 | 6.2 | 2.4 | / | -12.6 | -1.8
CC(NS(C)(=O)=O)c1nnc2n1-c1ccc(Br)cc1C(c1ccccc1Cl)=NC2 (stereo unspecified) | 2.0 | -10.2 | 0.7 | / | -5.3 | -3.2
CN1CCN(c2ccc([N+](=O)[O-])c(N3CCCCC3)c2)CC1 | 79.5* | 9.1 | -10.2 | 93.7* | 36.4 | -5.1
OC(CNCCc1c[nH]c2ccccc12)c1ccccc1 (stereo unspecified) | -2.1 | 12.4 | -1.0 | / | -5.7 | -6.0
COc1cccc(C(=O)C2CCCN(Cc3cnn(C(C)C)c3)C2)c1 (stereo unspecified) | 38.9 | 6.1 | -1.2 | 71.0* | -15.3 | -4.1
CC1CCC(NC(=O)CNC(=S)N2CC3CC(C2)c2cccc(=O)n2C3)CC1 (stereo unspecified) | -3.5 | -5.7 | -2.0 | / | -2.2 | -9.3
CCN1C(=O)/C(=C/c2ccc(N(CC)CC)cc2OC)C(=O)NC1=S | 0.8 | 7.5 | -4.7 | 99.5* | / | -6.2
CN(C)CCN(C(=O)COc1ccc(Cl)cc1)c1nc2cc3c(cc2s1)OCO3 | 34.8 | -2.1 | -1.0 | / | -14.9 | /
